# NPY-Y2 PAM-ag = potentiators or agonists of human neuropeptide Y receptor Y2; cells expressing NPY-Y2, potentiator/agonist read-out; actives 0.45% (n = 220,000); activation, % at 3.6 µM; P49146; AID 1359; in the data active means activation above about 27%;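 further: cells stimulated with NPY near EC25 plus isoproterenol at EC100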
# NPY-Y2 antag = antagonists of human neuropeptide Y receptor Y2. NPY-Y2 expressing cells, antagonist mode. inhibition, % at 2.7 µM. actives 0.99% (n = 140,000). AID 793; in the data active means inhibition above about 17%
# NPY-Y1 PAM-ag = potentiators or agonists of human neuropeptide Y receptor Y1; activation, % at 3.6 µM; P25929; NPY-Y1 expressing cells, potentiator/agonist activation; actives 0.37% (n = 220,000); in the data active means activation above about 33%, passing the limit was not always enough;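 further: cells stimulated with NPY at EC10 then isoproterenol at EC100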
# Target sequence (P25929 whole entry, looked up): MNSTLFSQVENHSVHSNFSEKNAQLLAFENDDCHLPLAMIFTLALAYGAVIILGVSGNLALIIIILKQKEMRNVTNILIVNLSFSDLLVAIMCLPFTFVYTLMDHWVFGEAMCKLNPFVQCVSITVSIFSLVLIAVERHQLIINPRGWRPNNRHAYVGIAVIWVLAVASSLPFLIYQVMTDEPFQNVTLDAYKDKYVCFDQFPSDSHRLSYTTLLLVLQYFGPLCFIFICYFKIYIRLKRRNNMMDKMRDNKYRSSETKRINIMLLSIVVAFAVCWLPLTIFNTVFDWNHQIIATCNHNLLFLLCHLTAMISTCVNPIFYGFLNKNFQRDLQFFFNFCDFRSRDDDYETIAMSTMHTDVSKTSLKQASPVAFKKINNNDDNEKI
# NPY Y1 blocker = NPY-Y1 (human) receptor antagonism | P25929 | HEK293-CNG Y1 cells, membrane potential fluorescence; NPY at EC95, then isoproterenol | actives 1% (n = 200,000) | inhibition, % at 3.6 µM;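 active means inhibition above the campaign mean inhibition of all tested compounds plus 3 SD, cut at about 20% in these data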
#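 Benchmarks – high control isoproterenol alone, low control NPY with isoproterenol · Material – HEK293 Y1/CNG channel cell line · Times – dye 3 h, compound 60 min room temperature, stimulation 45 min · Probe or stimulus – NPY (25 nM), isoproterenol (1 µM), Ro 20-1724 (25 µM) · Evaluation – % inhibition of NPY effect · Signal – fluorescence, membrane potential probe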
# NPY-Y1 pot conf = human NPY-Y1 potentiation or agonism, confirmation; shares compounds with NPY-Y1 PAM-ag; actives 20% (n = 280); cell-based NPY-Y1 potentiator/agonist assay; activation, % at 3.6 µM; in the data active means activation above about 45%;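 further: cells challenged with NPY at its EC10 plus isoproterenol stimulus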
# NPY-Y2 counter = potentiates or activates NPY-Y2, counter-screen for NPY-Y1 hits; shares compounds with NPY-Y1 PAM-ag; HEK293-CNG cells, membrane-potential fluorescence (FLIPR), 1536-well; activation, % at 3.6 µM; actives 20% (n = 280); in the data active means activation above about 33%
# NPY-Y1 agonist = activates human NPY-Y1, counter-screen for NPY-Y1 potentiators; shares compounds with NPY-Y1 PAM-ag; HEK293 Y1-CNGC, membrane potential fluorescence, agonist mode; activation, % at 3.6 µM; actives 50% (n = 280);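 active means percent activation above the mean of DMSO-only control wells plus 3 SD of those wells, cut at about 18% in these data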;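 further: cells challenged with isoproterenol plus Ro 20-1724 with no NPY in test wells; Y1 agonism lowers isoproterenol-driven cAMP and reduces probe fluorescence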
# NPY-Y2 agonist = counter-screen for NPY-Y1 potentiators or agonists: agonists of NPY-Y2 | actives 67% (n = 280) | shares compounds with NPY-Y1 PAM-ag | HEK293 Y2-CNGC, membrane potential fluorescence, agonist mode | activation, % at 3.6 µM | AID 1698;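 active means activation above the solvent-only control wells' mean plus 3 SD, cut at about 11% in these data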;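 further: agonism lowers cAMP so well fluorescence drops in active wells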
# CNGC counter = counter-screen for NPY-Y1 potentiators or agonists: CNG channel inhibitors; HEK293-CNG parental, isoproterenol cAMP, membrane potential fluorescence; actives 42% (n = 280); inhibition, % at 3.6 µM; shares compounds with NPY-Y1 PAM-ag;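 active means inhibition above the mean of stimulated solvent-only control wells plus 3 SD, cut at about 22% in these data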
# Hits are given with their value; . = inactive; / = not tested or not shown. An excerpt weighted towards active compounds, which were near 1.8% of everything screened.
SMILES,NPY-Y2 PAM-ag,NPY-Y2 antag,NPY-Y1 PAM-ag,NPY Y1 blocker,NPY-Y1 pot conf,NPY-Y2 counter,NPY-Y1 agonist,NPY-Y2 agonist,CNGC counter
CN(C)Cc1c(O)ccc2oc(Cc3ccccc3)cc12,.,.,53.3,.,.,.,20.6,26.5,.
O=C(NCC1CCCO1)c1onc(CSc2ccccc2)c1C(=O)O (stereo not given),.,.,.,.,/,/,/,/,/
CC(C)[C@H](Nc1ccc(C(F)(F)F)cc1[N+](=O)[O-])C(=O)O,.,/,.,/,/,/,/,/,/
CCOC(=O)N1CCN(C(=O)c2ccc(Oc3ccc([N+](=O)[O-])cc3)cc2)CC1,.,/,.,.,/,/,/,/,/
Nc1ccccc1Nc1ccccc1,.,.,38.0,.,.,.,.,.,24.2
FC(F)(F)c1cccc(NC(=S)Nc2ccc(Cl)c(Cl)c2)c1,.,/,45.2,/,.,.,.,25.3,.
CC1(C)Cc2c(cnn2-c2ccccc2)-c2c1c1ccccc1n2CC(O)CBr (stereo not given),.,.,49.9,.,.,.,.,11.9,.
O=C(COc1ccc(Cl)cc1)N(Cc1ccccc1)c1nc(-c2ccccc2)cs1,.,.,.,.,/,/,/,/,/
O=c1[nH]c(SCc2ccccc2)nc2[nH]ncc12,.,/,.,.,/,/,/,/,/
CCC(C)NC(=O)CSc1nc2c(sc3ccccc32)c(=O)n1CCCN1CCOCC1 (stereo not given),.,.,.,.,/,/,/,/,/
CCN(CC)S(=O)(=O)c1cc(NC(=O)Cn2ncc(Cl)c(Cl)c2=O)ccc1C,.,/,44.0,/,.,.,22.4,18.3,26.5
COCCCNCCOc1ccccc1-c1ccccc1,.,.,.,.,/,/,/,/,/
COc1ccccc1NC(=O)Cc1noc(CSc2cccc[n+]2[O-])n1,.,.,.,.,/,/,/,/,/
Cc1ccc(C23CC4CC(CC(CN)(C4)C2)C3)cc1,.,/,35.4,.,.,.,20.7,30.6,31.0
CC1CCC(C(C)C)C(OCC(O)CNC(C)c2ccccc2)C1 (stereo not given),.,/,43.0,.,.,38.5,45.5,42.4,.
O=C(c1cccc(C(F)(F)F)c1)C1CCCN(Cc2cccc(OCCO)c2)C1 (stereo not given),.,/,.,.,/,/,/,/,/
COc1ccc(CN2C(=O)c3ccccc3C2C(=O)NCCc2ccccc2)c(OC)c1 (stereo not given),.,/,.,.,/,/,/,/,/
CN(Cc1ccccc1)CC(O)COc1ccc(CNCCc2cccnc2)cc1 (stereo not given),.,/,.,.,/,/,/,/,/
CCCCOc1ccc2c(c1)C(=O)c1cc(O)ccc1-2,.,/,37.7,.,49.2,41.0,39.5,39.0,33.0
Cc1ccc(N2C(=S)NC3c4cc(Cl)ccc4OC2(C)C3C(=O)N(C)C)cc1 (stereo not given),.,/,34.6,.,74.1,43.9,51.3,47.0,51.5
CCOC(=O)C(Cc1ccccc1)C(=O)Nc1ccc(N(CC)CC)cc1 (stereo not given),.,.,45.7,.,49.8,.,31.1,18.9,.
c1cncc(CSc2ccc(-c3ccc4c(c3)OCO4)nn2)c1,.,/,.,.,/,/,/,/,/
